Measured values reported in ChEMBL document CHEMBL2062453, “Lead optimization through VLAK protocol: new annelated pyrrolo-pyrimidine derivatives as antitumor agents” (2012).

Experiments:
Assay type in all cases: functional
BT-549 = assay: Cytotoxicity against human BT549 cells assessed as cell growth at 10 uM after 48 hrs by SRB assay relative to control; conditions: BT-549, 48 h, read-out: Activity
How it was run: (§1)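 NCI primary screen of about 60 human tumour lines. Cells inoculated and preincubated, then a single test concentration added and cultures incubated 48 h. Result given as percent growth (G%) of treated versus untreated control cells.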

HCT-116 = assay: Cytotoxicity against human HCT116 cells assessed as cell growth at 10 uM after 48 hrs by SRB assay relative to control; conditions: HCT-116, 48 h, read-out: Activity; how it was run: as §1
NCI-H23 = assay: Cytotoxicity against human NCI-H23 cells assessed as cell growth at 10 uM after 48 hrs by SRB assay relative to control; conditions: NCI-H23, 48 h, read-out: Activity
SK-MEL-28 = assay: Cytotoxicity against human SK-MEL-28 cells assessed as cell growth at 10 uM after 48 hrs by SRB assay relative to control; conditions: SK-MEL-28, 48 h, read-out: Activity
ACHN = assay: Cytotoxicity against human ACHN cells assessed as cell growth at 10 uM after 48 hrs by SRB assay relative to control; conditions: read-out: Activity; how it was run: as §1
HOP-92 = assay: Cytotoxicity against human HOP92 cells assessed as cell growth at 10 uM after 48 hrs by SRB assay relative to control; conditions: HOP-92, 48 h, read-out: Activity; how it was run: as §1
TK-10 = assay: Cytotoxicity against human TK10 cells assessed as cell growth at 10 uM after 48 hrs by SRB assay relative to control; conditions: TK-10, 48 h, read-out: Activity
How it was run: (§2)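 NCI single-dose primary screen across about 60 human tumour lines. Each line was inoculated and preincubated on microtiter plates, then exposed to one concentration of agent for 48 h. Growth is reported as percent growth (G%) of treated cells versus untreated control cells.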

HOP-62 = assay: Cytotoxicity against human HOP62 cells assessed as cell growth at 10 uM after 48 hrs by SRB assay relative to control; conditions: HOP-62, 48 h, read-out: Activity; how it was run: as §1
Malme-3M = assay: Cytotoxicity against human MALME-3M cells assessed as cell growth at 10 uM after 48 hrs by SRB assay relative to control; conditions: read-out: Activity; how it was run: as §1
OVCAR-8 = assay: Cytotoxicity against human OVCAR8 cells assessed as cell growth at 10 uM after 48 hrs by SRB assay relative to control; conditions: OVCAR-8, 48 h, read-out: Activity
EKVX = assay: Cytotoxicity against human EKVX cells assessed as cell growth at 10 uM after 48 hrs by SRB assay relative to control; conditions: read-out: Activity; how it was run: as §1
RPMI-8226 = assay: Cytotoxicity against human RPMI8226 cells assessed as cell growth at 10 uM after 48 hrs by SRB assay relative to control; conditions: RPMI-8226, 48 h, read-out: Activity
SW-620 = assay: Cytotoxicity against human SW620 cells assessed as cell growth at 10 uM after 48 hrs by SRB assay relative to control; conditions: SW-620, 48 h, read-out: Activity; how it was run: as §2
A549 = assay: Cytotoxicity against human A549 cells assessed as cell growth at 10 uM after 48 hrs by SRB assay relative to control; conditions: A549, 48 h, read-out: Activity; how it was run: as §1
UACC-62 = assay: Cytotoxicity against human UACC62 cells assessed as cell growth at 10 uM after 48 hrs by SRB assay relative to control; conditions: UACC-62, 48 h, read-out: Activity; how it was run: as §2
PC-3 = assay: Cytotoxicity against human PC3 cells assessed as cell growth at 10 uM after 48 hrs by SRB assay relative to control; conditions: PC-3, 48 h, read-out: Activity
HCC 2998 = assay: Cytotoxicity against human HCC2998 cells assessed as cell growth at 10 uM after 48 hrs by SRB assay relative to control; conditions: HCC 2998, 48 h, read-out: Activity; how it was run: as §1
T47D = assay: Cytotoxicity against human T47D cells assessed as cell growth at 10 uM after 48 hrs by SRB assay relative to control; conditions: read-out: Activity; how it was run: as §2
MDA-MB-435 = assay: Cytotoxicity against human MDA-MB-435 cells assessed as cell growth at 10 uM after 48 hrs by SRB assay relative to control; conditions: MDA-MB-435, 48 h, read-out: Activity
NCI/ADR-RES = assay: Cytotoxicity against human NCI/ADR-RES cells assessed as cell growth at 10 uM after 48 hrs by SRB assay relative to control; conditions: read-out: Activity
SK-MEL-2 = assay: Cytotoxicity against human SK-MEL-2 cells assessed as cell growth at 10 uM after 48 hrs by SRB assay relative to control; conditions: SK-MEL-2, 48 h, read-out: Activity
HL-60(TB) = assay: Cytotoxicity against human HL-60(TB) cells assessed as cell growth at 10 uM after 48 hrs by SRB assay relative to control; conditions: HL-60, 48 h, read-out: Activity
SNB-75 = assay: Cytotoxicity against human SNB75 cells assessed as cell growth at 10 uM after 48 hrs by SRB assay relative to control; conditions: SNB-75, 48 h, read-out: Activity
UACC-257 = assay: Cytotoxicity against human UACC257 cells assessed as cell growth at 10 uM after 48 hrs by SRB assay relative to control; conditions: UACC-257, 48 h, read-out: Activity; how it was run: as §2
HCT-15 = assay: Cytotoxicity against human HCT15 cells assessed as cell growth at 10 uM after 48 hrs by SRB assay relative to control; conditions: HCT-15, 48 h, read-out: Activity; how it was run: as §1
OVCAR-3 = assay: Cytotoxicity against human OVCAR3 cells assessed as cell growth at 10 uM after 48 hrs by SRB assay relative to control; conditions: OVCAR-3, 48 h, read-out: Activity
RXF 393 = assay: Cytotoxicity against human RXF393 cells assessed as cell growth at 10 uM after 48 hrs by SRB assay relative to control; conditions: RXF 393, 48 h, read-out: Activity
MCF7 = assay: Cytotoxicity against human MCF7 cells assessed as cell growth at 10 uM after 48 hrs by SRB assay relative to control; conditions: MCF7, 48 h, read-out: Activity; how it was run: as §1
COLO 205 = assay: Cytotoxicity against human COLO205 cells assessed as cell growth at 10 uM after 48 hrs by SRB assay relative to control; conditions: COLO 205, 48 h, read-out: Activity; how it was run: as §1
NCI-H460 = assay: Cytotoxicity against human NCI-H460 cells assessed as cell growth at 10 uM after 48 hrs by SRB assay relative to control; conditions: NCI-H460, 48 h, read-out: Activity
MDA-MB-231 = assay: Cytotoxicity against human MDA-MB-231 cells assessed as cell growth at 10 uM after 48 hrs by SRB assay relative to control; conditions: MDA-MB-231, 48 h, read-out: Activity; how it was run: as §1
OVCAR-4 = assay: Cytotoxicity against human OVCAR4 cells assessed as cell growth at 10 uM after 48 hrs by SRB assay relative to control; conditions: OVCAR-4, 48 h, read-out: Activity
SF-268 = assay: Cytotoxicity against human SF268 cells assessed as cell growth at 10 uM after 48 hrs by SRB assay relative to control; conditions: SF-268, 48 h, read-out: Activity

SMILES	growth at 10 µM (BT-549) [%]	growth at 10 µM (HCT-116) [%]	growth at 10 µM (NCI-H23) [%]	growth at 10 µM (SK-MEL-28) [%]	growth at 10 µM (ACHN) [%]	growth at 10 µM (HOP-92) [%]	growth at 10 µM (TK-10) [%]	growth at 10 µM (HOP-62) [%]	growth at 10 µM (Malme-3M) [%]	growth at 10 µM (OVCAR-8) [%]	growth at 10 µM (EKVX) [%]	growth at 10 µM (RPMI-8226) [%]	growth at 10 µM (SW-620) [%]	growth at 10 µM (A549) [%]	growth at 10 µM (UACC-62) [%]	growth at 10 µM (PC-3) [%]	growth at 10 µM (HCC 2998) [%]	growth at 10 µM (T47D) [%]	growth at 10 µM (MDA-MB-435) [%]	growth at 10 µM (NCI/ADR-RES) [%]	other results
CSC1=Nc2c(c(C)c(C)n2CCCC(=O)O)C2=NC(=O)CN12	105	111	109	110	108	92	121	98	115	111	105	110	110	117	111	98	118	103	119	114	growth at 10 µM (SK-MEL-2): 111%; growth at 10 µM (HL-60(TB)): 95%; growth at 10 µM (SNB-75): 111%; growth at 10 µM (UACC-257): 120%; growth at 10 µM (HCT-15): 114%; growth at 10 µM (OVCAR-3): 113%; growth at 10 µM (RXF 393): 122%; growth at 10 µM (MCF7): 95%; growth at 10 µM (COLO 205): 137%; growth at 10 µM (NCI-H460): 105%; growth at 10 µM (MDA-MB-231): 100%; growth at 10 µM (OVCAR-4): 104%; growth at 10 µM (SF-268): 114%
CSC1=Nc2c(c(C)c(C)n2CCCC(=O)NCCc2cnc[nH]2)C2=NC(=O)CN12	120	96	103	113	112	91	139	109	109	108	99	87	104	101	100	100	118	101	116	110	growth at 10 µM (SK-MEL-2): 121%; growth at 10 µM (HL-60(TB)): 100%; growth at 10 µM (SNB-75): 78%; growth at 10 µM (UACC-257): 114%; growth at 10 µM (HCT-15): 109%; growth at 10 µM (OVCAR-3): 165%; growth at 10 µM (RXF 393): 116%; growth at 10 µM (MCF7): 94%; growth at 10 µM (COLO 205): 132%; growth at 10 µM (NCI-H460): 101%; growth at 10 µM (MDA-MB-231): 110%; growth at 10 µM (OVCAR-4): 93%; growth at 10 µM (SF-268): 130%
CCOC(=O)CCCn1c(C)c(C)c2c1N=C(SC)N1CC(=O)N=C21	119	111	117	114	110	89	135	112	119	113	104	95	110	102	106	103	129	95	122	112	growth at 10 µM (SK-MEL-2): 113%; growth at 10 µM (HL-60(TB)): 94%; growth at 10 µM (SNB-75): 90%; growth at 10 µM (UACC-257): 111%; growth at 10 µM (HCT-15): 108%; growth at 10 µM (OVCAR-3): 162%; growth at 10 µM (RXF 393): 121%; growth at 10 µM (MCF7): 96%; growth at 10 µM (COLO 205): 132%; growth at 10 µM (NCI-H460): 110%; growth at 10 µM (MDA-MB-231): 112%; growth at 10 µM (OVCAR-4): 100%; growth at 10 µM (SF-268): 132%
